A word on the Km: it is the concentration of substrate that gives half-maximal velocity. What is called IC50 is the concentration that inhibits the measured activity by half.

We go through 3 compounds from ChEMBL document CHEMBL1140845, “Synthesis of deoxygenated alpha(1-->5)-linked arabinofuranose disaccharides as substrates and inhibitors of arabinosyltransferases of Mycobacterium tuberculosis” (Bioorg Med Chem, 2009).

One assay relates to Mycobacterium avium. Briefly: Antimycobacterial activity against Mycobacterium avium NJ 211 at 12.8 to 128 ug/mL. In kind it is functional, organism-based.
Assay [1] relates to Mycobacterium tuberculosis. Briefly: Activity of arabinosyltransferase in Mycobacterium tuberculosis membrane assessed as [14C]Araf incorporation by TLC autoradiography.
Assay [2] in a line: Inhibition of arabinosyltransferase in Mycobacterium tuberculosis membrane assessed as blockade of [14C]Araf incorporation to {Ara-f(1>5)Araf-O_C8H17] acceptor molecule by TLC autoradiography. Put shortly:
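Competition format of the membrane AraTs assay: MOPS pH 8.0, MgCl2, ATP, β-mercaptoethanol, DP-[14C]Araf donor, 37°C for 1 h. Native acceptor Araf(1→5)Araf-O-C8H17 is held at 0.4 mM. Competitors are added at 0.5, 0.75, 1.0, 2.0, 4.0 and 6.0 mM. Product formation is judged by TLC (CHCl3:MeOH:NH4OH:H2O) with autoradiography at −70 °C for 3 days. IC50 is derived from the extent of product formation.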

Activity calls are given as the source filed them. The calls are words filed in the database; no cut-off is given here.

For the compound `CCCCCCCCO[C@H]1O[C@H](CO[C@H]2O[C@H](CO)[C@@H](O)[C@@H]2O)C[C@@H]1O`, in the assay with Mycobacterium avium, the outcome was Active. In addition, the Km in assay [1] came to 110 µM. In addition, the IC50 in assay [2] worked out at 2150 µM.

On to `CCCCCCCCO[C@H]1O[C@H](CO[C@H]2O[C@H](CO)[C@@H](O)[C@@H]2O)[C@@H](O)[C@@H]1F`, for which the result in the assay on Mycobacterium avium was Active. The Michaelis-Menten constant (Km) in assay [1] was found to be 560 µM. In assay [2], the IC50 came out at 3580 µM.

Take `CCCCCCCCO[C@@H]1C[C@H](O)[C@@H](CO[C@H]2O[C@H](CO)[C@@H](O)[C@@H]2O)O1`: the result in the assay with Mycobacterium avium was Active. Further, the Km in assay [1] was 150 µM. In addition, the IC50 in assay [2] was 2450 µM.
